Measurements reported in article PMC6409185 (Investigational new drugs, 2018).

Legend:
Assay type in all cases: biochemical
Settings in all cases: relaxation assay in the presence of 100 μM compound
E. coli Topo I = E. coli Topo I (Escherichia coli, UniProt P06612); experiment: Relaxation assay with E. coli Topo I
hTopo I = biological target: T1, hTopo I (Homo sapiens, UniProt P11387); experiment: Relaxation assay for eukaryotic Topo I
T1 sequence (P11387 1-765): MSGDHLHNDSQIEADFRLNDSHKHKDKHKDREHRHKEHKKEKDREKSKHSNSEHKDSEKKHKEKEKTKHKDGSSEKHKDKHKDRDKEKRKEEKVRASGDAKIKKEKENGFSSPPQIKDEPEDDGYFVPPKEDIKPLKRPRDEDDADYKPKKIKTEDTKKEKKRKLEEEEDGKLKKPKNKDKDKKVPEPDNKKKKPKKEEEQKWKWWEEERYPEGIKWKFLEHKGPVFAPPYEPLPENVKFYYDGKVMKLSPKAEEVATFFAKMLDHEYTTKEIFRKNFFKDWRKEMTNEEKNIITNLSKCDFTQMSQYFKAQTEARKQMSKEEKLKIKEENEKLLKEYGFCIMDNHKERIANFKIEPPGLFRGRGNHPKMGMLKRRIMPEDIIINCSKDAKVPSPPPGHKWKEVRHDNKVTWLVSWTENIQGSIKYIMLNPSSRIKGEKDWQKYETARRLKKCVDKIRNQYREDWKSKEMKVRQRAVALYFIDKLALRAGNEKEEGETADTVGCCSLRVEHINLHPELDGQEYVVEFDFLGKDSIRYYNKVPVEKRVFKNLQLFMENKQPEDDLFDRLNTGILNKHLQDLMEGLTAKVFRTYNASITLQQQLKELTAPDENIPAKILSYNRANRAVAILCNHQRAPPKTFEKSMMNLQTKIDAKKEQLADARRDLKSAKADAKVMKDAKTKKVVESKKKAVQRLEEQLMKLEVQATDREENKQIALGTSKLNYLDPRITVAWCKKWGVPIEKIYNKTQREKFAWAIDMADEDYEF
How it was run: (§1)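 Commercial calf or human Topo I, 1 unit (the amount that fully relaxes 0.3 μg supercoiled pBR322), with 0.3 μg supercoiled pBR322 and test compound in 50 mM Tris-HCl pH 7.5, 100 mM NaCl, 10 mM MgCl2, 1 mM DTT, 50 μg/ml BSA. Run 15 min at 37°C, stopped with 25 mM EDTA. Products run on 1.2% agarose in TAE (2 V/cm, 15 h), stained with ethidium bromide, imaged and quantified.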

Calf Topo I (cTopo I) = experiment: Relaxation assay for eukaryotic Topo I
How it was run: as §1

E. coli Topo I, sequence (P06612 whole entry): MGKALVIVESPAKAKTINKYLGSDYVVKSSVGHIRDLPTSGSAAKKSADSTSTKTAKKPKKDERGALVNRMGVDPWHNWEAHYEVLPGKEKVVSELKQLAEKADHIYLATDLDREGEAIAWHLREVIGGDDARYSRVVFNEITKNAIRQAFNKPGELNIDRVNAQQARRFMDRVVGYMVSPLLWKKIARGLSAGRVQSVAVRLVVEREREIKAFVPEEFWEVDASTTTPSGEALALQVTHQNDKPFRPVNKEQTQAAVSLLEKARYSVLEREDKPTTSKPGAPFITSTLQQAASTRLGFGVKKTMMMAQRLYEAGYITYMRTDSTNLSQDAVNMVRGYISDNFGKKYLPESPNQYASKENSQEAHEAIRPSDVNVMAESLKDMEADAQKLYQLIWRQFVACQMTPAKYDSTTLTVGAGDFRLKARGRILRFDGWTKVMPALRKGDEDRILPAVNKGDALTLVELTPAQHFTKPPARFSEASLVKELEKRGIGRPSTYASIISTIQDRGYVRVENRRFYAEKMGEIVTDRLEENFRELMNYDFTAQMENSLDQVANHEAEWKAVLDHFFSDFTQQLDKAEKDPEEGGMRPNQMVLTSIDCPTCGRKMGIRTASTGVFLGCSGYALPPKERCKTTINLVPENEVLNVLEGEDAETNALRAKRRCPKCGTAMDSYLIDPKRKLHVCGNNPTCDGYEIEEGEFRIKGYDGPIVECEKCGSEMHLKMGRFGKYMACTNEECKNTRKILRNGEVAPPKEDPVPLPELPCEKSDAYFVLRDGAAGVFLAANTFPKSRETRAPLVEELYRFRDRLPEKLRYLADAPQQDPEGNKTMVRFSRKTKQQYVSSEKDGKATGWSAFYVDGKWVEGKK

COc1c(N2CC[C@@H](CN)C2)c(F)cc2c(=O)c(C(=O)O)cn(C3CC3)c12 [UING-5-249]
No^2: inhibition of E. coli Topo I (E. coli Topo I) | inhibition of hTopo I (hTopo I) | inhibition of cTopo I (Calf Topo I (cTopo I))
